Shown are actives, neighbours in structure and some others; about 1.9% of the full set was active somewhere.
NPY Y1 blocker: antagonists of human neuropeptide Y receptor Y1; inhibition, % at 3.6 µM; HEK293-CNG Y1 cells, membrane potential fluorescence; NPY at EC95, then isoproterenol; P25929; 200,000 compounds, 1% hits;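 active = inhibition above the campaign mean inhibition of all tested compounds plus 3 SD, cut at about 20% in these data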
Target sequence (P25929 whole entry, looked up): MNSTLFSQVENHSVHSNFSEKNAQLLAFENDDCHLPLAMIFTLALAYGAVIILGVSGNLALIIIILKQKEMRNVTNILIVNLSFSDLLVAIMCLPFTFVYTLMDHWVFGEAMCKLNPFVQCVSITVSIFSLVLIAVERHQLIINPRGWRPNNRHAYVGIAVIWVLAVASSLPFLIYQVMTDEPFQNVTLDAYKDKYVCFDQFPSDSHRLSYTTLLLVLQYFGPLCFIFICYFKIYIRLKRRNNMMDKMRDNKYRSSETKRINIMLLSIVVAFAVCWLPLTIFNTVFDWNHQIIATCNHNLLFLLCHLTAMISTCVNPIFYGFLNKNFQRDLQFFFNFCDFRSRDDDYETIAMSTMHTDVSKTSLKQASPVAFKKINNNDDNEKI
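Test system – HEK293 Y1/CNG channel cell line · Also added – NPY agonist 25 nM, then isoproterenol 1 µM plus Ro 20-1724 25 µM · Compound dosing – one concentration, 3.6 µM, in 0.4% DMSO · Schedule – compound incubation 1 h at room temperature, readout 45 min post-stimulation · Technique – fluorescence, membrane potential probe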
NPY1 pot ag: potentiates or activates human NPY-Y1 receptor; NPY-Y1 expressing cells, potentiator/agonist activation; activation, % at 3.6 µM; 220,000 compounds, 0.37% hits; AID 1304; in the data active = activation above about 33%, passing the limit was not always enough;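 note: cells stimulated with NPY at EC10 then isoproterenol at EC100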
NPY-Y2 PAM-ag: human NPY-Y2 potentiation or agonism, primary screen; AID 1359; activation, % at 3.6 µM; cells expressing NPY-Y2, potentiator/agonist read-out; P49146; 220,000 compounds, 0.45% hits; in the data active = activation above about 27%;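 note: cells stimulated with NPY near EC25 plus isoproterenol at EC100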
Target sequence (P49146 whole entry, looked up): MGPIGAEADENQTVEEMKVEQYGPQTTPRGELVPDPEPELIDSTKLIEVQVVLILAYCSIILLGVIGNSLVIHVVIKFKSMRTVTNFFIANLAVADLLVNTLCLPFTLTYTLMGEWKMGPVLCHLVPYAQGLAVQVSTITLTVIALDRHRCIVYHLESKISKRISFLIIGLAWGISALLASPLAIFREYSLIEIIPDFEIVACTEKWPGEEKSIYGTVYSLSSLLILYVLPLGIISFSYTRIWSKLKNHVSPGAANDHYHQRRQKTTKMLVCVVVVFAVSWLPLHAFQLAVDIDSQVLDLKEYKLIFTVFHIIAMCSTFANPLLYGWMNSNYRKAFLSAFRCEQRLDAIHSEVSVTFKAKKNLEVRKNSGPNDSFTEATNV
NPY Y2 blocker: antagonists of human neuropeptide Y receptor Y2 | NPY-Y2 expressing cells, antagonist mode | P49146 | inhibition, % at 2.7 µM | 140,000 compounds, 0.99% hits | AID 793; in the data active = inhibition above about 17%
NPY-Y2 confirm: confirmation of human NPY-Y2 receptor potentiators or agonists | activation, % at 3.6 µM | AID 1539 | shares compounds with NPY-Y2 PAM-ag | 450 compounds, 20% hits | cell-based NPY-Y2 potentiator/agonist assay; in the data active = activation above about 33%
NPY-Y1 potentiator: NPY-Y1 potentiation or agonism as NPY-Y2 counter-screen; activation, % at 3.6 µM; Y1 HEK293-CNG cells, membrane potential fluorescence; shares compounds with NPY-Y2 PAM-ag; 450 compounds, 20% hits; in the data active = activation above about 45%;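 note: cells stimulated with submaximal NPY then isoproterenol with phosphodiesterase inhibitor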
NPY-Y1 agonist 2: human NPY-Y1 agonism as NPY-Y2 potentiator counter-screen; shares compounds with NPY-Y2 PAM-ag; HEK293 Y1-CNGC, membrane potential fluorescence; activation, % at 3.6 µM; 450 compounds, 37% hits; AID 1702;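 active = activation above the mean of DMSO-only control wells plus 3 SD, cut at about 18% in these data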;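 note: cells stimulated with 1 µM isoproterenol plus the PDE inhibitor Ro 20-1724; Y1 agonists lower the membrane potential dye signal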
CNGC inhibitor: cyclic nucleotide gated channel inhibition as counter-screen | shares compounds with NPY-Y2 PAM-ag | HEK293-CNG parental, isoproterenol cAMP, membrane potential fluorescence | inhibition, % at 3.6 µM | 450 compounds, 32% hits | AID 1703;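 active = inhibition above the control-well mean plus 3 SD of those wells, cut at about 22% in these data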
Y2 agonist ctr: NPY-Y2 agonism, counter-screen for Y2 potentiators; shares compounds with NPY-Y2 PAM-ag; HEK293 Y2/CNGC cells, membrane potential fluorescence, agonist mode; activation, % at 3.6 µM; 450 compounds, 56% hits; AID 1710;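 active = activation above the mean of solvent-only control wells plus 3 SD, cut at about 10% in these data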;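 note: cells stimulated by isoproterenol with no NPY added so direct agonism is tested; agonism lowers probe fluorescence through less cAMP and CNG channel opening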
Of the large screens only hits and unclear results are named; the others gave an inactive call (follow-up assays come after a bar, where shown).

COc1ccc(-c2cc(C(F)(F)F)n3ncc(C(=O)NCC4CCCO4)c3n2)cc1OC (stereo not given)	none
N#Cc1c(Cl)nsc1NN	NPY-Y2 PAM-ag 31 (no result: NPY Y2 blocker) | NPY-Y2 confirm inactive | NPY-Y1 potentiator inactive | NPY-Y1 agonist 2 27 | CNGC inhibitor inactive | Y2 agonist ctr 30
CC(SC(=S)N1CCCC1)C(=O)O (stereo not given)	NPY-Y2 PAM-ag 37 (no result: NPY Y2 blocker) | NPY-Y2 confirm inactive | NPY-Y1 potentiator inactive | NPY-Y1 agonist 2 inactive | CNGC inhibitor inactive | Y2 agonist ctr 13
COc1ccc(C(=O)NNC(=O)CSc2nnc(COc3ccccc3OC)n2C)cc1	none
CC(C)CN(CC(C)C)CC(O)COc1ccc([N+](=O)[O-])cc1 (stereo not given)	none
CC(C)Cn1c(N)c(C(=O)COC(=O)CC23CC4CC(CC(C4)C2)C3)c(=O)n(C)c1=O	NPY-Y2 PAM-ag 38 | NPY-Y2 confirm inactive | NPY-Y1 potentiator inactive | NPY-Y1 agonist 2 inactive | CNGC inhibitor inactive | Y2 agonist ctr inactive
COc1ccc(C(=O)N2CCC(O)(c3ccc(Cl)cc3)CC2)cc1OC	NPY-Y2 PAM-ag 95 (no result: NPY Y1 blocker, NPY Y2 blocker) | NPY-Y2 confirm inactive | NPY-Y1 potentiator inactive | NPY-Y1 agonist 2 inactive | CNGC inhibitor inactive | Y2 agonist ctr inactive
O=S(=O)(Nc1nc2ccccc2nc1Nc1cccc(S(=O)(=O)N2CCCCC2)c1)c1ccccc1	NPY-Y2 PAM-ag 38 | NPY-Y2 confirm 74 | NPY-Y1 potentiator 68 | NPY-Y1 agonist 2 65 | CNGC inhibitor 44 | Y2 agonist ctr 58
COCCc1ccc(OCC(O)CNC(C)C)cc1 (stereo not given)	NPY-Y2 PAM-ag 65 | NPY-Y2 confirm 38 | NPY-Y1 potentiator inactive | NPY-Y1 agonist 2 34 | CNGC inhibitor inactive | Y2 agonist ctr 28
COc1ccc(C(=O)N2CCC(n3c(C)nc4cc(F)ccc43)CC2)cc1	none (no result: NPY Y2 blocker)
CCc1ccc(/C(C)=N\Nc2ccc([N+](=O)[O-])cc2)cc1	NPY-Y2 PAM-ag 39 | NPY-Y2 confirm inactive | NPY-Y1 potentiator inactive | NPY-Y1 agonist 2 24 | CNGC inhibitor 30 | Y2 agonist ctr 30
O=C(c1ccccc1)c1c2c(cc3sc4ccccc4[n+]13)-c1cccc3cccc-2c13	NPY-Y2 PAM-ag 40 | NPY-Y2 confirm 51 | NPY-Y1 potentiator 60 | NPY-Y1 agonist 2 54 | CNGC inhibitor 56 | Y2 agonist ctr 60
COc1ccc(NC(=O)CN2CCN(S(=O)(=O)c3ccc(Cl)cc3)CC2)cc1Cl	none
Cc1ccc(Nc2nc(N/N=C/c3c[nH]c4ccccc34)nc(N3CCOCC3)n2)cc1	NPY-Y2 PAM-ag 27 | NPY-Y2 confirm 41 | NPY-Y1 potentiator 59 | NPY-Y1 agonist 2 33 | CNGC inhibitor 42 | Y2 agonist ctr 44
O=C(CN(c1cccc(C(F)(F)F)c1)S(=O)(=O)c1ccc(Cl)c([N+](=O)[O-])c1)NCc1ccc(F)cc1	NPY-Y2 PAM-ag 36 | NPY-Y2 confirm 68 | NPY-Y1 potentiator 85 | NPY-Y1 agonist 2 85 | CNGC inhibitor 64 | Y2 agonist ctr 79
CN(C)c1ccc(/C=C(/NC(=O)c2ccccc2)C(=O)N/N=C/c2ccc([N+](=O)[O-])c(O)c2)cc1	NPY-Y2 PAM-ag 33 | NPY-Y2 confirm 34 | NPY-Y1 potentiator inactive | NPY-Y1 agonist 2 35 | CNGC inhibitor 26 | Y2 agonist ctr 27
Cc1cc(C)n(-c2nnc(C)n2/N=C/c2ccco2)n1	none
Nc1ncnc(Oc2cccc3cccnc23)c1[N+](=O)[O-]	none (no result: NPY Y2 blocker)
Nc1nc(N2CCCCC2)nc2ccccc12	NPY-Y2 PAM-ag 55 | NPY-Y2 confirm 72 | NPY-Y1 potentiator 79 | NPY-Y1 agonist 2 44 | CNGC inhibitor 40 | Y2 agonist ctr 72
COc1cccc(C(=O)Nc2ccccc2F)c1	NPY-Y2 PAM-ag 30 (no result: NPY Y2 blocker) | NPY-Y2 confirm inactive | NPY-Y1 potentiator inactive | NPY-Y1 agonist 2 inactive | CNGC inhibitor inactive | Y2 agonist ctr inactive
CC1CCCN(C(=O)c2ccc3c(c2NCCO)C(=O)c2ccccc2C3=O)C1 (stereo not given)	NPY-Y2 PAM-ag 31 | NPY-Y2 confirm 46 | NPY-Y1 potentiator 62 | NPY-Y1 agonist 2 38 | CNGC inhibitor 31 | Y2 agonist ctr 42
COc1ccc(C(C)=O)cc1CSc1nc2ccccc2c(=O)n1-c1cccc(C)c1	none
CCOC(=O)C1CCN(c2ncnc3c2cnn3-c2ccc(Cl)cc2)CC1	NPY-Y2 PAM-ag 48 | NPY-Y2 confirm inactive | NPY-Y1 potentiator inactive | NPY-Y1 agonist 2 inactive | CNGC inhibitor inactive | Y2 agonist ctr inactive
Cc1ccccc1C(=O)c1c[nH]c(C(=O)N=CN(C)C)c1	none (no result: NPY Y2 blocker)
COc1ccc(C)cc1NC(=O)CSc1nnc(COc2ccc(Cl)cc2)n1Cc1ccco1	none
Cc1cccc2c1CC(C)(C)N=C2C1=C(O)CC(C)(C)CC1=O	NPY-Y2 PAM-ag 76 | NPY-Y2 confirm inactive | NPY-Y1 potentiator inactive | NPY-Y1 agonist 2 inactive | CNGC inhibitor inactive | Y2 agonist ctr inactive
Cc1ccccc1OCC(O)CN1CCN(C)CC1 (stereo not given)	none (no result: NPY Y2 blocker)
Cc1sc2cc3c(c(C(=O)c4ccccc4)[n+]2c1C)-c1cccc2cccc-3c12	NPY-Y2 PAM-ag 31 | NPY-Y2 confirm inactive | NPY-Y1 potentiator inactive | NPY-Y1 agonist 2 inactive | CNGC inhibitor inactive | Y2 agonist ctr 16
COc1ccc(-c2noc(CSc3nc4ccccc4c(=O)n3-c3ccccc3)n2)cc1	none
O=C(O)CC1(CC(=O)Nc2ccccc2N2CCOCC2)CCCC1	NPY-Y2 PAM-ag 59 (no result: NPY Y1 blocker, NPY Y2 blocker) | NPY-Y2 confirm inactive | NPY-Y1 potentiator inactive | NPY-Y1 agonist 2 inactive | CNGC inhibitor inactive | Y2 agonist ctr inactive
CCc1cc(/C(Cc2ccccn2)=N\Nc2ccccc2)c(O)cc1O	none (no result: NPY Y2 blocker)
CCOC(=O)C(=CNc1ccc(NC2=NCC(C)S2)cc1)C(=O)OCC (stereo not given)	NPY-Y2 PAM-ag 47 | NPY-Y2 confirm inactive | NPY-Y1 potentiator inactive | NPY-Y1 agonist 2 inactive | CNGC inhibitor inactive | Y2 agonist ctr inactive
Cc1ccc2[nH]c(=O)c(CNC(C)C)cc2c1	NPY-Y2 PAM-ag 99 | NPY-Y2 confirm inactive | NPY-Y1 potentiator inactive | NPY-Y1 agonist 2 inactive | CNGC inhibitor inactive | Y2 agonist ctr inactive
O=C(Cn1cnc2ccccc21)NCc1ccccc1	none
COC(=O)c1sc(N)c(C(=O)OC)c1CSc1nc2sc3c(c2c(=O)n1C)CCC3	none
COc1ccc(OC)c(NC(=O)CSc2ccc3nnc(-c4cccnc4)n3n2)c1	none (no result: NPY Y2 blocker)
CCc1ccc(N(CC(=O)Nc2nc3ccc(C)cc3s2)S(=O)(=O)c2c(C)noc2C)cc1	NPY-Y2 PAM-ag 31 | NPY-Y2 confirm inactive | NPY-Y1 potentiator inactive | NPY-Y1 agonist 2 45 | CNGC inhibitor 33 | Y2 agonist ctr 49
COc1ccc(C2=NN(C(=O)CSc3nc4ccccc4s3)C(c3ccc(OC)cc3)C2)cc1 (stereo not given)	none
COCCNC(=O)c1ccccc1NC(=O)CSc1ccc(C)cc1	none (no result: NPY Y2 blocker)
